Screens as filed in PubChem BioAssay.
Hits are enriched below; roughly 2.3% of the tested compounds scored in any of these assays.
TRPC4 act: activators of mouse TRPC4 channel; Q9QUQ5; actives 0.49% (n = 310,000); HEK293 TRPC4beta/mu-opioid, Fluo4 calcium fluorescence; hits give high values; AID 2237; B-score at 10 µM;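 active = B-score above 5 SD of library B-scores, and initial fluorescence ratio not above library mean plus 5 SD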;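 also: positive B-score marks a calcium rise read as TRPC4 activation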
Target sequence (Q9QUQ5 whole entry, looked up): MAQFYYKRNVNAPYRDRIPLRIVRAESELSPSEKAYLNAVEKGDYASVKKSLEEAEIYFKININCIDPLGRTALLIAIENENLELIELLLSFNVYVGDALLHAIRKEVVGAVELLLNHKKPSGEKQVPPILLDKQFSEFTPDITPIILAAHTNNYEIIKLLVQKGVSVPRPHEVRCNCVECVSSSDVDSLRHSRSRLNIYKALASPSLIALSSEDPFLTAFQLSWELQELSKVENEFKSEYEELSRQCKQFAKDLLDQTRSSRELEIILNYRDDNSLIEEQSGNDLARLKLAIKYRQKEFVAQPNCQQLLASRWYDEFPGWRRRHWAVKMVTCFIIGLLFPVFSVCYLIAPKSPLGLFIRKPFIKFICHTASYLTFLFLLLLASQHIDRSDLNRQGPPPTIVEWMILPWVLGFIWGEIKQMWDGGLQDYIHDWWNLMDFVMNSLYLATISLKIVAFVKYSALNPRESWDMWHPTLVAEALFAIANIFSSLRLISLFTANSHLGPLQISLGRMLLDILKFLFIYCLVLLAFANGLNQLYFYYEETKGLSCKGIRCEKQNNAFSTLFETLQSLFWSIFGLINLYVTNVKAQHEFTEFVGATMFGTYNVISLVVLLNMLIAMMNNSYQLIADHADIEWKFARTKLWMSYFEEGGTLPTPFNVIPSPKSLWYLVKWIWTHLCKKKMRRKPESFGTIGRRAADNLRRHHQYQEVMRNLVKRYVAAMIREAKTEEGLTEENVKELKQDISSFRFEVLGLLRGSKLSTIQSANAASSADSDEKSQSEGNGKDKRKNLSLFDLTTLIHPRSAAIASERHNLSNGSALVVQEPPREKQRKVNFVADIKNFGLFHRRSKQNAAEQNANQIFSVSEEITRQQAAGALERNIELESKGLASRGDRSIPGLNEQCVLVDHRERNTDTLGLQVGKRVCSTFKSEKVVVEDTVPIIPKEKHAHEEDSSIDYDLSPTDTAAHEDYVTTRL
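Test system: HEK293 cells stably co-expressing mouse TRPC4beta and mu-opioid receptor | Schedule: Fluo4 dye loading 45 min at room temperature, 110 s recording | Measured by: Kinetic Fluo4 calcium fluorescence, 5 s baseline at 1 Hz | Evaluation: B score of integrated ratio | Controls: Buffer (low) and maximal DAMGO (high)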
TRPC4 potent: TRPC4 (mouse) allosteric potentiation. HEK293 TRPC4beta/mu-opioid, DAMGO EC20, Fluo-4 Ca2+ flux; hits give high values. B-score at 10 µM. actives 0.42% (n = 310,000). AID 2227;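 active = B-score of calcium response area above 5 SD of library B-scores, with initial fluorescence ratio within 5 SD of library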
TRPC4 inh: inhibitors of mouse TRPC4 channel; Q9QUQ5; HEK293 TRPC4beta/mu-opioid, DAMGO-evoked Fluo4 calcium flux; hits give low values; B-score at 10 µM; actives 0.39% (n = 300,000);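 active = B-score over 3 SD under the library average, no early fluorescence shift, positive overall ratio signal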
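test system = HEK293 cells with stable TRPC4beta plus mu-opioid receptor expression | detection = Fluo4 Ca2+ flux fluorescence | read-out = integrated fluorescence ratio relative to baseline, converted to per-well B score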
TRPC6 inh: mouse TRPC6 channel inhibition | HEK293-TRPC6, membrane potential dye, ACh-evoked depolarization; hits give low values | AID 2553 | B-score at 10 µM | Q61143 | actives 1.1% (n = 310,000);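 active = B-score under library mean minus 3 SD, initial fluorescence not abnormally high, positive integrated signal ratio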;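 also: B-score derived from integrated fluorescence ratio over the kinetic read; more negative B-score means stronger inhibition of depolarization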
TRPC6 act: mouse TRPC6 channel activation; Q61143; HEK293-TRPC6 membrane potential dye fluorescence; hits give high values; B-score at 10 µM; actives 0.13% (n = 310,000);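 active = B-score of the integrated fluorescence ratio above library mean plus 3 SD, and starting fluorescence ratio within library mean plus 5 SD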;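 also: higher score means more depolarization so channel activation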
TRPC4 spec 2: second selectivity test of TRPC6 inhibitors: effect on mouse TRPC4. HEK293 TRPC4/MOR, membrane potential dye fluorescence; channel activated by saturating DAMGO dose. inhibition, % at 10 µM. AID 2776. shares compounds with TRPC6 inh. actives 42% (n = 920);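 active = compounds whose fluorescence signal differed from control wells by over 3 SD, either direction, in both duplicate plates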
TRPC4 spec: selectivity of TRPC6 inhibitors: effect on mouse TRPC4; shares compounds with TRPC6 inh; HEK293 TRPC4/mu-opioid, membrane potential fluorescence; activity change, negative = inhibition, % at 10 µM; actives 61% (n = 920);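 active = rise or fall in signal beyond 3 SD of buffer-only wells in both replicate plates, either sign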;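 also: integrated kinetic ratio of fluorescence range over baseline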
HEK293 MPD ctr 2-1: second check of TRPC6 inhibitor effects in parental HEK293 cells | shares compounds with TRPC6 inh | parental HEK293 membrane potential dye fluorescence; maximal acetylcholine challenge after compound addition | signal change vs control, % at 10 µM | actives 31% (n = 920) | AID 2779;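 active = membrane potential signal moving either way by over 3 SD of the maximum-effect control, in both duplicate plates, meaning non-specific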
HEK293 MPD ctr-1: parental HEK293 nonspecific activity of TRPC6 inhibitors. shares compounds with TRPC6 inh. parental HEK293 membrane potential dye fluorescence. membrane potential signal change, % at 10 µM. actives 60% (n = 920). AID 2780;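 active = membrane potential signal shifting up or down by more than 3 SD of buffer-only wells, on both duplicate plates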
HEK293 MPD ctr-2: counter-screen for TRPC6 modulators: effect in parental HEK293 cells. shares compounds with TRPC6 inh. membrane potential dye fluorescence. membrane potential signal change, % at 10 µM. actives 51% (n = 2,400);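 active = membrane potential signal moves up or down beyond 5 SD from buffer-only wells, on both duplicate plates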
HEK293 MPD ctr 2-2: second counter-screen for TRPC6 modulators: effect in parental HEK293 cells. inhibition, % at 10 µM. membrane potential dye fluorescence; after compound, maximal acetylcholine stimulation. AID 488926. shares compounds with TRPC6 inh. actives 14% (n = 2,400);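 active = membrane potential signal drops by more than 5 SD from the mean control signal, in both duplicate plates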
TRPC4 ctr mod: tests whether TRPC6 modulators also affect mouse TRPC4; actives 69% (n = 2,400); shares compounds with TRPC6 inh; AID 488927; HEK293 TRPC4/mu-opioid, membrane potential fluorescence; percent change from control (negative = decrease, positive = increase), % at 10 µM;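 active = membrane potential signal moved up or down beyond 5 SD of buffer control wells, in both duplicate plates, actives on both sides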
TRPC4 ctr inh 2: second selectivity test of TRPC6 modulators against mouse TRPC4; shares compounds with TRPC6 inh; HEK293 TRPC4/mu-opioid, membrane potential dye fluorescence; stimulated with maximal-effect DAMGO; inhibition, % at 10 µM; actives 55% (n = 2,400);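 active = drop in membrane potential signal beyond 5 SD of the control wells in both duplicate plates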;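 also: TRPC4 counter screen for TRPC6 hits run under conditions tuned for TRPC6 not TRPC4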
TRPC6 inh conf: confirmation of mouse TRPC6 inhibitors; shares compounds with TRPC6 inh; HEK293-TRPC6, membrane potential dye, ACh-evoked depolarization; inhibition, % at 10 µM; actives 43% (n = 3,300);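 active = fluorescence ratio falls more than 5 SD below the full-stimulation control mean, in both duplicate runs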;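 also: integrated fluorescence ratio of peak minus minimum over baseline after agonist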
TRPC6 act confirm: confirmation of mouse TRPC6 activators; shares compounds with TRPC6 inh; HEK293-TRPC6 membrane potential dye fluorescence, FDSS; activation, % at 10 µM; actives 11% (n = 2,800); AID 488961;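 active = ratio signal rise beyond 5 SD above unstimulated control wells' mean, seen in both duplicate runs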
Hits are given with their value; – = inactive; · = no result shown.

SMILES	TRPC4 act	TRPC4 potent	TRPC4 inh	TRPC6 inh	TRPC6 act	HEK293 MPD ctr-2	HEK293 MPD ctr 2-2	TRPC4 ctr mod	TRPC4 ctr inh 2	TRPC6 inh conf	TRPC6 act confirm	others
COc1ccc(C(=O)Nc2cccc(N(C)S(C)(=O)=O)c2)cc1OC	–	–	–	–	–	·	·	·	·	·	·
CC1CCN(S(=O)(=O)c2ccc3c(ccn3CCC(=O)N3CCCCC3)c2)CC1	–	–	–	-6.2	–	–	–	9.5%	–	78%	·
Cc1noc(C(=O)Nc2cccc(Cl)c2)c1Cl	–	–	–	–	–	·	·	·	·	·	·
O=C(c1ccc(OC2CCN(Cc3ccc(C(F)(F)F)cc3)CC2)cc1)N1CCCCC1	–	–	–	-6.3	–	126%	–	–	44%	66%	·
N#Cc1cc2[nH]c3ccccc3c2[n+](-c2ccc([N+](=O)[O-])cc2)c1N	–	–	–	-9.9	–	-322%	94%	-18%	97%	75%	–
CCCCOc1ccc(C(=O)OC(C)CN(C)C)cc1 (stereo not given)	–	–	–	–	12	218%	–	35%	34%	–	102%
Cc1ccc(N2C(=O)CC(Sc3nc(C)cc(C)n3)C2=O)cc1 (stereo not given)	–	–	–	–	–	·	·	·	·	·	·
Cc1cc(N2CCN(c3nc(-c4ccccc4)cs3)CC2)c2ccccc2n1	–	–	–	–	–	·	·	·	·	·	·
CCCC(=O)N1CCCC(c2nc(-c3cccc(OC)c3)no2)C1 (stereo not given)	–	–	–	–	–	·	·	·	·	·	·
CCn1c(=O)c([N+](=O)[O-])c(NCc2ccco2)c2ccccc21	–	–	–	–	–	·	·	·	·	·	·
CC1CCN(C(=O)c2cccc(S(=O)(=O)N3CCCCC3)c2)CC1	–	–	–	-8.3	13	108%	–	20%	–	73%	106%
O=c1c2[nH]cnc2n(-c2cccc(Br)c2)c(=O)n1Cc1ccccc1	–	–	–	–	–	·	·	·	·	·	·
O=[N+]([O-])c1ccc(C2CN=C(Nc3ccccc3)S2)cc1 (stereo not given)	–	–	–	–	–	·	·	·	·	·	·
O=C(c1ccco1)N1CCCC(c2nc3c(nnn3Cc3ccc(Cl)cc3Cl)c(=O)[nH]2)C1 (stereo not given)	–	–	–	–	–	·	·	·	·	·	·
Cc1ccccc1OCC(O)Cn1c(=N)n(Cc2ccccc2)c2ccccc21 (stereo not given)	64	–	-6	-5.1	–	120%	–	40%	102%	70%	·
COc1ccc2[nH]c3c(c2c1)CCNC3C1CC=C(C)CC1 (stereo not given)	–	–	–	-6.3	–	–	–	–	56%	36%	–
Cc1ccc(N2C=Nc3ccc(C)c4nc(C)cc2c34)cc1	–	–	–	-10	–	-248%	64%	-52%	74%	60%	–
Cc1cccc(C)c1NC(=O)c1cccnc1	–	–	–	-6.3	–	–	–	–	–	–	–
